ChEMBL document CHEMBL4339192, “De Novo Designed Amphipathic α-Helical Antimicrobial Peptides Incorporating Dab and Dap Residues on the Polar Face To Treat the Gram-Negative Pathogen, Acinetobacter baumannii” (J Med Chem, 2019)
Converted amounts (≈) assume the structure as drawn. Where a SMILES comes first, the peptide text is derived from it. Bridges are numbered along the chain shown (N, C = ends). [ ]: non-standard residue; d: D form. The star is where a group is joined. dOrn = NCCC[C@@H](N)C(=O)O; X1 = CC[C@H](C)CCCCC(=O)*; Dab = NCC[C@H](N)C(=O)O

Assays:
Type in all cases: functional
[1] = system: Acinetobacter baumannii; assay: Antibacterial activity against Acinetobacter baumannii isolate 1035794 measured after 24 hrs by microtiter dilution method; conditions: isolate 1035794, 24 h
Procedure, shortened: (§1)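 Broth microdilution in Mueller-Hinton (MH) medium. […] Plates were incubated 24 h at 37 °C. MIC was the lowest peptide concentration that inhibited growth, based on three sets of replicates.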

[2] = system: Acinetobacter baumannii; assay: Antibacterial activity against Acinetobacter baumannii isolate 952654 measured after 24 hrs by microtiter dilution method; conditions: isolate 952654, 24 h; procedure, shortened: as §1
[3] = system: Acinetobacter baumannii; assay: Antibacterial activity against Acinetobacter baumannii isolate 964304 measured after 24 hrs by microtiter dilution method; conditions: isolate 964304, 24 h; procedure, shortened: as §1
[4] = system: Acinetobacter baumannii; assay: Antibacterial activity against Acinetobacter baumannii isolate 1002956 measured after 24 hrs by microtiter dilution method; conditions: isolate 1002956, 24 h; procedure, shortened: as §1
[5] = system: Acinetobacter baumannii; assay: Antibacterial activity against polymyxin B/colistin-resistant Acinetobacter baumannii M89941 measured after 24 hrs by microtiter dilution method; conditions: M89941, 24 h; procedure, shortened: as §1
[6] = system: Acinetobacter baumannii; assay: Antibacterial activity against Acinetobacter baumannii isolate 968886 measured after 24 hrs by microtiter dilution method; conditions: isolate 968886, 24 h; procedure, shortened: as §1
[7] = system: Acinetobacter baumannii; assay: Antibacterial activity against Acinetobacter baumannii isolate 1007660 measured after 24 hrs by microtiter dilution method; conditions: isolate 1007660, 24 h; procedure, shortened: as §1
[8] = system: Acinetobacter baumannii; assay: Antibacterial activity against Acinetobacter baumannii isolate 965463 measured after 24 hrs by microtiter dilution method; conditions: isolate 965463, 24 h; procedure, shortened: as §1
[9] = system: Acinetobacter baumannii; assay: Antibacterial activity against Acinetobacter baumannii isolate 1021371 measured after 24 hrs by microtiter dilution method; conditions: isolate 1021371, 24 h; procedure, shortened: as §1
[10] = system: Acinetobacter baumannii; assay: Antibacterial activity against Acinetobacter baumannii isolate 963659 measured after 24 hrs by microtiter dilution method; conditions: isolate 963659, 24 h; procedure, shortened: as §1
[11] = system: Acinetobacter baumannii; assay: Antibacterial activity against Acinetobacter baumannii isolate 1010282 measured after 24 hrs by microtiter dilution method; conditions: isolate 1010282, 24 h; procedure, shortened: as §1
[12] = system: Acinetobacter baumannii; assay: Antibacterial activity against polymyxin B/colistin-resistant Acinetobacter baumannii M89953 measured after 24 hrs by microtiter dilution method; conditions: M89953, 24 h; procedure, shortened: as §1
[13] = system: Acinetobacter baumannii; assay: Antibacterial activity against Acinetobacter baumannii isolate 961997 measured after 24 hrs by microtiter dilution method; conditions: isolate 961997, 24 h; procedure, shortened: as §1
[14] = system: Acinetobacter baumannii; assay: Antibacterial activity against Acinetobacter baumannii isolate 963618 measured after 24 hrs by microtiter dilution method; conditions: isolate 963618, 24 h; procedure, shortened: as §1
[15] = system: Acinetobacter baumannii; assay: Antibacterial activity against polymyxin B/colistin-resistant Acinetobacter baumannii M89952 measured after 24 hrs by microtiter dilution method; conditions: M89952, 24 h; procedure, shortened: as §1
[16] = system: Acinetobacter baumannii; assay: Antibacterial activity against Acinetobacter baumannii isolate 1035166 measured after 24 hrs by microtiter dilution method; conditions: isolate 1035166, 24 h; procedure, shortened: as §1
[17] = system: Acinetobacter baumannii; assay: Antibacterial activity against polymyxin B/colistin-resistant Acinetobacter baumannii M89951 measured after 24 hrs by microtiter dilution method; conditions: M89951, 24 h; procedure, shortened: as §1
[18] = system: Acinetobacter baumannii; assay: Antibacterial activity against Acinetobacter baumannii isolate 981650 measured after 24 hrs by microtiter dilution method; conditions: isolate 981650, 24 h; procedure, shortened: as §1
[19] = system: Acinetobacter baumannii; assay: Antibacterial activity against Acinetobacter baumannii isolate 1001611 measured after 24 hrs by microtiter dilution method; conditions: isolate 1001611, 24 h; procedure, shortened: as §1
[20] = system: Acinetobacter baumannii; assay: Antibacterial activity against Acinetobacter baumannii isolate 1018887 measured after 24 hrs by microtiter dilution method; conditions: isolate 1018887, 24 h; procedure, shortened: as §1
[21] = system: Acinetobacter baumannii; assay: Antibacterial activity against Acinetobacter baumannii isolate 9383370 measured after 24 hrs by microtiter dilution method; conditions: isolate 9383370, 24 h; procedure, shortened: as §1
[22] = system: Acinetobacter baumannii; assay: Antibacterial activity against Acinetobacter baumannii isolate 1017395 measured after 24 hrs by microtiter dilution method; conditions: isolate 1017395, 24 h; procedure, shortened: as §1
[23] = system: Acinetobacter baumannii; assay: Antibacterial activity against polymyxin B/colistin-resistant Acinetobacter baumannii M89963 measured after 24 hrs by microtiter dilution method; conditions: M89963, 24 h; procedure, shortened: as §1
[24] = system: Acinetobacter baumannii; assay: Antibacterial activity against Acinetobacter baumannii isolate 1010245 measured after 24 hrs by microtiter dilution method; conditions: isolate 1010245, 24 h; procedure, shortened: as §1
[25] = system: Acinetobacter baumannii; assay: Antibacterial activity against Acinetobacter baumannii 649 measured after 24 hrs by microtiter dilution method; conditions: Acinetobacter baumannii, 649, 24 h; procedure, shortened: as §1
[26] = system: Acinetobacter baumannii; assay: Antibacterial activity against polymyxin B/colistin-resistant Acinetobacter baumannii M89949 measured after 24 hrs by microtiter dilution method; conditions: M89949, 24 h; procedure, shortened: as §1
[27] = system: Acinetobacter baumannii; assay: Antibacterial activity against Acinetobacter baumannii isolate 977751 measured after 24 hrs by microtiter dilution method; conditions: isolate 977751, 24 h; procedure, shortened: as §1
[28] = system: Acinetobacter baumannii; assay: Antibacterial activity against polymyxin B/colistin-resistant Acinetobacter baumannii M89955 measured after 24 hrs by microtiter dilution method; conditions: M89955, 24 h; procedure, shortened: as §1

CC(=O)N[C@H](CCCCN)C(=O)N[C@H](CC(C)C)C(=O)N[C@H](CCCN)C(=O)N[C@H](CO)C(=O)N[C@H](CC(C)C)C(=O)N[C@H](CC(C)C)C(=O)N[C@H](CCCN)C(=O)N[C@@H](C(=O)N[C@H](CC(C)C)C(=O)N[C@H](CO)C(=O)N[C@H](CCCN)C(=O)N[C@H](C)C(=O)N[C@H](C)C(=O)N[C@H](C)C(=O)N[C@H](C)C(=O)N[C@H](C)C(=O)N[C@H](CC(C)C)C(=O)N[C@H](CCCN)C(=O)N[C@@H](C(=O)N[C@H](CC(C)C)C(=O)N[C@H](CC(C)C)C(=O)N[C@H](CCCN)C(=O)N[C@H](C)C(=O)N[C@H](CC(C)C)C(=O)N[C@H](CO)C(=O)N[C@H](CCCN)C(N)=O)[C@H](C)O)[C@H](C)O (Ac-[dK][dL][dOrn][dS][dL][dL][dOrn][dT][dL][dS][dOrn][dA][dA][dA][dA][dA][dL][dOrn][dT][dL][dL][dOrn][dA][dL][dS][dOrn]-NH2)
MIC [1]: 3 µM (≈ 8 µg/mL)
MIC [2]: 1.5 µM (≈ 4 µg/mL)
MIC [3]: 1.5 µM (≈ 4 µg/mL)
MIC [4]: 1.5 µM (≈ 4 µg/mL)
MIC [5]: 2.9 µM (≈ 7.74 µg/mL)
MIC [6]: 3 µM (≈ 8 µg/mL)
MIC [7]: 1.5 µM (≈ 4 µg/mL)
MIC [8]: 3 µM (≈ 8 µg/mL)
MIC [9]: 1.5 µM (≈ 4 µg/mL)
MIC [10]: 0.7 µM (≈ 1.87 µg/mL)
MIC [11]: 1.5 µM (≈ 4 µg/mL)
MIC [12]: 1.5 µM (≈ 4 µg/mL)
MIC [13]: 1.5 µM (≈ 4 µg/mL)
MIC [14]: 1.5 µM (≈ 4 µg/mL)
MIC [15]: 1.5 µM (≈ 4 µg/mL)
MIC [16]: 1.5 µM (≈ 4 µg/mL)
MIC [17]: 1.5 µM (≈ 4 µg/mL)
MIC [18]: 1.5 µM (≈ 4 µg/mL)
MIC [19]: 1.5 µM (≈ 4 µg/mL)
MIC [20]: 3 µM (≈ 8 µg/mL)
MIC [21]: 3 µM (≈ 8 µg/mL)
MIC [22]: 3 µM (≈ 8 µg/mL)
MIC [23]: 2.9 µM (≈ 7.74 µg/mL)
MIC [24]: 1.5 µM (≈ 4 µg/mL)
MIC [25]: 1.5 µM (≈ 4 µg/mL)
MIC [26]: 2.9 µM (≈ 7.74 µg/mL)
MIC [27]: 6 µM (≈ 16 µg/mL)

CC[C@H](C)CCCCC(=O)N[C@@H](CCN)C(=O)N[C@H](C(=O)N[C@@H](CCN)C(=O)N[C@H]1CCNC(=O)[C@H]([C@@H](C)O)NC(=O)[C@H](CCN)NC(=O)[C@H](CCN)NC(=O)[C@H](CC(C)C)NC(=O)[C@@H](Cc2ccccc2)NC(=O)[C@H](CCN)NC1=O)[C@@H](C)O (X1-[Dab]T[Dab][Dab][Dab][dF]L[Dab][Dab]T; lactam 4-C)
MIC [5]: > 25 µM
MIC [28]: > 25 µM
MIC [12]: > 25 µM
MIC [15]: > 25 µM
MIC [17]: > 25 µM
MIC [23]: > 25 µM
MIC [26]: > 25 µM
